Source: PubChem
In the library only some 2.6% were active in any assay of this set; here they are far more common.
ERAP1 inh – human ERAP1 aminopeptidase inhibitors, primary screen, biochemical, single point, plate reader. hit rate 0.15% among 340,000. recombinant ERAP1, Leu-AMC fluorescence, 60 min. inhibition, % at 10.7 µM. Endoplasmic reticulum aminopeptidase 1 (Homo sapiens), Q9NZ08;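 active = mean replicate inhibition of at least 30%, or all replicates individually reaching that 30% level; inactive = mean below 30% and not every replicate reaching it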;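 also: 0% = neutral control wells and 100% = L-leucinethiol positive control wells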
CFTR F508del cor – F508del CFTR correction, initial screen, CFBE line, single point; hit rate 0.36% among 350,000; activity (quench increase), % at 7.58 µM; CFBE cells, YFP halide quenching; stimulated with forskolin plus potentiator P3; % fluorescence drop versus neutral controls;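 active = mean added fluorescence quench of at least 8% versus neutral control, with both replicates also reaching 8%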;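 also: cells transiently co-express mutant CFTR-F508del with the halide-sensitive YFP; corrector assay measuring rescue of mutant channel to the surface after 24 h compound exposure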
DENV2 CPE rescue – inhibitors of DENV2 cytopathic effect, primary screen, cell-based, plate reader, single concentration; DENV2-infected cells, cytopathic effect rescue; CPE inhibition, % at 9.99 µM; hit rate 1.7% among 350,000; in the data active = CPE inhibition above about 20%, passing the limit was not always enough; tested in BHK-21 cells;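 also: 0% = median of neutral control wells and 100% = median of positive control wells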
INS-1E GSIS act – GLuc luminescence reporter in INS-1E cells, primary screen for activators of glucose-dependent secretion of insulin; INS-1E GLuc reporter insulin secretion, 2-3 h; activation, % at 16.6 µM; hit rate 0.61% among 370,000; AID 743287, 2014;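 active = lowest replicate activation of at least 40%, so every replicate reaches that level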;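 also: 0% = median of neutral control wells and 100% = median of IBMX positive control wells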
miR122 inh – miR-122 Renilla sensor signal increase in Huh7, primary screen, miR-122 inhibitor project, cell-based, single point, plate reader; activation (reporter increase), % at 12.5 µM; Huh7 miR-122 Renilla luciferase sensor, 48 h; neutral wells = 0, positive control = 100; hit rate 0.3% among 340,000; AID 602342, 2012;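 active = mean replicate activation score at least 90 and every replicate individually at or above 90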;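 also: higher luciferase means less miR-122 activity so hits act as miR-122 inhibitors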
E-sel inducer – E-selectin induction in HUVECs, primary screen, imaging, HUVEC, immunofluorescence imaging, single point; normalized: neutral wells 0, TNF-alpha wells 100; activation, % at 7.58 µM; hit rate 0.37% among 260,000;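 active = mean E-selectin-positive cell signal at least 10% of the positive control, reached in at least 60% of replicates, without over 20% cell loss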
Target sequence (P16581 whole entry, looked up): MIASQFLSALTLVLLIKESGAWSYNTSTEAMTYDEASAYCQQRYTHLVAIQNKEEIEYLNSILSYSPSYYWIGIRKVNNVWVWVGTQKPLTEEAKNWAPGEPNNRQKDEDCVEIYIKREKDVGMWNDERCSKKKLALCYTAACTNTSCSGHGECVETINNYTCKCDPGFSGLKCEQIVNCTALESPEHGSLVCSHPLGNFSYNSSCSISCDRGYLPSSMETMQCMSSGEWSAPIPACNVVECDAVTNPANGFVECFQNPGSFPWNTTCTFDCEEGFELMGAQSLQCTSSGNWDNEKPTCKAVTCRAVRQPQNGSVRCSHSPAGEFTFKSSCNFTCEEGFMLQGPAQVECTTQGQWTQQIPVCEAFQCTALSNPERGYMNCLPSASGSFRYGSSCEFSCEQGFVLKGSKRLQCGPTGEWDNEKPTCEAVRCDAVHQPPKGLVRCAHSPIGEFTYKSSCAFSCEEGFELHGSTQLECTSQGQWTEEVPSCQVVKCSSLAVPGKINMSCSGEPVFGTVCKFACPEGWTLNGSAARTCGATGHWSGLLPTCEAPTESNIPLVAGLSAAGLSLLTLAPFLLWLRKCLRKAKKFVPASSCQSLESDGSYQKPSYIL
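Assay system: HUVEC primary endothelial cells. Input: 3,000 HUVEC seeded per well. Doses: one compound dose added by pin transfer. Read-out basis: % PE-positive cells. Benchmarks: TNF-alpha high, DMSO low. Detection: immunofluorescence imaging. Buffer or medium: EGM-2, gelatin.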
An asterisk follows results filed as active; ? = inconclusive; . = no result given; ! = a repeat was not active; [ ] = dose if it differs, or a comment.

SMILES	ERAP1 inh	CFTR F508del cor	DENV2 CPE rescue	INS-1E GSIS act	miR122 inh	E-sel inducer
COCC#Cc1ccc([C@@H]2[C@@H](CO)N3CCCCN(S(=O)(=O)c4ccccc4F)C[C@@H]23)cc1	1	-2	21*	.	-11[16.7 µM]	.
CSc1nc(Cl)cc(N2CCOCC2)n1	11	2	8	53*	1	.
O=C(COC(=O)C1CCN(S(=O)(=O)c2ccc(Cl)c(C(F)(F)F)c2)CC1)NCc1ccco1	-1	-1	?	8	.	-2
O=C(OCc1cn([C@H]2C[C@H](c3ccccc3)N(CC3CCCCC3)C[C@@H]2O)nn1)c1ccccc1	.	2	-4	-13	1	5
CNC(=O)C[C@@H]1CC[C@H]2[C@H](COc3ccc(NC(=O)c4ccccc4Cl)cc3C(=O)N2C)O1	0	2	0	13	10[16.7 µM]	0
C[C@@H]1CN([C@H](C)CO)C(=O)c2cc(NS(=O)(=O)c3ccc(F)cc3)ccc2O[C@@H]1CN(C)CC1CC1	2	-1	-1	1	-2[16.7 µM]	-2
CCOC(=O)N1CCC(C(=O)Nc2ccc(OCC)cc2)CC1	2	9.8*	1	5	-2	1
O=C(CCc1nc2ccccc2c(=O)[nH]1)NNC(=O)c1cccc(Cl)c1	-4	0	2	44*	0	1
O=C(NC1CCCC1)[C@H]1[C@H](CO)[C@H]2Cn3c(ccc(-c4ccncc4)c3=O)[C@H]2N1CCc1ccccc1	-2	0	11	-6	-2[16.7 µM]	0
O=C1C=CC(=O)N1c1ccc2c(c1)Cc1cc(F)ccc1-2	-2	-3	-3	.	-4	.
O=C(C1CCCC1)N1CC(=O)N2[C@@H](CO)[C@H](c3ccc(C#Cc4cccc(F)c4)cc3)[C@@H]2C1	-2	1	-4	9	.	0
O=C(c1ccncc1)N1C[C@H]2[C@@H](c3ccccc31)[C@@H](CO)N2C(=O)Nc1ccc(F)cc1	0	-2	?	-3	21[16.7 µM]	0
Cc1nn(C)c(Cl)c1/C=C/C(=O)O	-8	2	2	9	-1	.
COc1ccccc1N(CC(=O)N1CCCCCC1)S(=O)(=O)c1ccc(C)cc1	3	1	15	0	41	0
O=C(Nc1ccc2c(c1)[C@@H]1C[C@H](CC(=O)N3CCCCC3)O[C@@H](CO)[C@@H]1O2)NC1CCCCC1	1	-1	32*	4	.	0
CCOc1ccc(NC(=O)COC(=O)Cn2cnnn2)cc1OCC	-1	-2	3	44*	17	.
Cc1nc2c(=O)n(C)c(=O)n(C)c2nc1Cl	1	.	-7	96*	.	.
CC(=O)N1[C@@H]2c3ccc(/C=C/c4ccccc4)c(=O)n3C[C@H]1[C@H](CO)[C@H]2C(=O)N1CCOCC1	88*	-4	-10	9	.	1
CC(=NNC(=S)N1CC2CCC(CC2)C1)c1cnccn1	3	11*	5	17	.	-1
CN(C)N1C(N)=C(C#N)C(c2ccccc2)C2=C1CC(C)(C)CC2=O (stereo not drawn)	-2	1	46*	-21	.	0
C[C@@H]1CN([C@H](C)CO)C(=O)c2cccc(N(C)C)c2O[C@@H]1CN(C)C(=O)Nc1ccc2c(c1)OCO2	.	2	27*	14	2[16.7 µM]	0
COc1ccc(S(=O)(=O)N(C)C[C@H]2Oc3c(NC(=O)c4ccncc4)cccc3C(=O)N([C@H](C)CO)C[C@@H]2C)cc1	1	1	25*!	4	-1[16.7 µM]	-4
CC(C)CC#Cc1ccc([C@H]2[C@H](CO)N3C(=O)CN(C(=O)Nc4cc(F)ccc4F)C[C@@H]23)cc1	.	11*	12	-17	.	0
COc1ccc(NC(=O)CSc2nnc3ccc(-c4cccnc4)nn23)c(OC)c1	0	-2	2	70*	-4	.
CN(C)C(=O)c1ccc(-c2ccc([C@@H]3[C@@H](CO)N4C(=O)CN(C(=O)C5CC5)C[C@@H]34)cc2)cc1	1	0	-7	67*	.	0
CN(C)CCNc1ncnc2c1sc1nc(N3CCOCC3)c3c(c12)CC(C)(C)SC3	.	.	.	.	-56	.
C[C@H](CO)N1C[C@H](C)[C@@H](CN(C)CC2CC2)Oc2ccc(N(C)C)cc2CC1=O	5	0	20	14	6[16.7 µM]	0
O=C(c1ccc2c(c1)OCO2)N1CC(=O)N2[C@H](C1)[C@H](c1ccc(-c3ccccc3)cc1)[C@@H]2CO	0	2	-9	3	.	1
CN(C)C(=O)c1ccc(-c2ccc(C3[C@@H]4CN(C(=O)c5cnccn5)C[C@H]3N4)cc2)cc1 (stereo partly drawn)	2	-3	-1	-7	.	2
C[C@@H]1CN([C@H](C)CO)C(=O)c2cccc(NC(=O)Nc3ccccc3)c2O[C@H]1CN(C)CC1CCCCC1	0	3	12	-9	43[16.7 µM]	0
